One compound from PMC6619501 (Nature microbiology, 2018) can be followed below.

One experiment deals with IκBα phosphorylation. Nature of the experiment: Immunoblot analysis of p-IκBα in A.f-infected BMDMs. Format: cell-based, mouse. The note with it: unprimed WT BMDMs incubated with NF-κB inhibitor during fungal infection. In outline: (§1)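 Bone-marrow-derived macrophages from C57BL/6-background mice, 3×10^6 cells in DMEM with 10% FBS and 1% penicillin–streptomycin, left unprimed and given the NF-κB inhibitor class test compound. They were then infected with A. fumigatus A1160 conidia (malt-agar slants, 1 week) at MOI 20. Cells were lysed in 1× RIPA, and 15 μg protein was separated by SDS-PAGE, transferred to PVDF and probed for p-IκBα, total IκBα and IRF1 with HRP detection. Representative of ≥3 independent experiments.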

Another experiment deals with IRF1. Nature of the experiment: Immunoblot analysis of IRF1 in A.f-infected BMDMs. Format: cell-based, mouse. As to conditions: unprimed WT BMDMs incubated with NF-κB inhibitor during fungal infection. The gist of the method:
as §1

As to `Cc1ccc(S(=O)(=O)/C=C/C#N)cc1` [Bay 11-7082], in the experiment on IκBα phosphorylation, the “phosphorylation of IκBα” value is “reduced”. The IRF1 induction result with IRF1 is listed as “reduced”.
